Experimental data: ChEMBL document CHEMBL3120084, “Structure-function relationships of Nile blue (EtNBS) derivatives as antimicrobial photosensitizers” (Eur J Med Chem, 2014)
Calls of active or inactive are those of the source. No cut-off for these calls is given here.

Key:
Acinetobacter baumannii [1] = assay: Antimicrobial activity against Acinetobacter baumannii ATCC 51393 assessed as log reduction in bacterial CFU incubated for 10 mins prior to irradiation with 10 J/cm2 of light; type: functional
Outline: (§1)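 Bacteria grown overnight in BHI broth at 37°C with shaking, refreshed 3 h, adjusted to OD600 0.5 (10^8 CFU/ml), pelleted and resuspended in PBS. Suspensions held with photosensitizer (0.1-100 μM, diluted from 5 mM DMA stock) 10 min in dark at room temperature, then 635-nm light at 10 J/cm2 and 50 mW/cm2. Surviving CFU counted by serial dilution on nutrient agar after 18 h at 37°C; triplicates.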

Escherichia coli [2] = assay: Antimicrobial activity against Escherichia coli ATCC 53868 assessed as log reduction in bacterial CFU incubated for 10 mins prior to irradiation with 10 J/cm2 of light; type: functional; outline: as §1
[3] = Octanol-phosphate buffered saline partition coefficient, log P of the compound at 100 uM after 30 mins; type: physicochemical
Outline: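 Compound (100 μM) in 1.5 mL octanol plus 1.5 mL PBS, stirred overnight at room temperature, then left 30 min for phases to separate. Each phase was read by absorbance at the compound's peak, undiluted and diluted 1:2 and 1:10. Log10 of the octanol/PBS ratio is reported.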

[4] = Induction of reactive oxygen species generation at 5 uM using singlet oxygen sensor green probe by microplate spectrophotometer analysis in presence of 1 J/cm'2 to 15 J/cm'2 of light; type: physicochemical
Outline: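 Cell-free assay in PBS: compound at 5 μM final with SOSG probe at 5 μM final, 4 wells per group. 635-nm light given in sequential doses of 1 to 15 J/cm2. Fluorescence read in slow kinetic mode at excitation 505 nm and emission 525 nm.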

Escherichia coli [5] = assay: Dark toxicity against Escherichia coli ATCC 53868 at 0.1 to 100 uM after 10 mins; type: organism-based; settings: in vivo
Outline: (§2)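 Dark controls: 10^8 CFU/ml in PBS with photosensitizer for 10 min at room temperature, no illumination. Solvent controls contained 2% DMA. Viability read as CFU after serial dilution, plating on nutrient agar and 18 h dark incubation at 37°C; triplicate.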

[6] = Induction of reactive oxygen species generation at 5 uM using hydroxyphenyl-fluorescein probe by microplate spectrophotometer analysis in presence of 1 J/cm'2 to 15 J/cm'2 of light; type: physicochemical
Outline: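 Cell-free assay in PBS: compound at 5 μM final with HPF probe at 5 μM final, 4 wells per group. 635-nm light given in sequential doses of 1 to 15 J/cm2. Fluorescence read in slow kinetic mode at excitation 490 nm and emission 515 nm, 2 nm bandpass.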

Acinetobacter baumannii [7] = assay: Dark toxicity against Acinetobacter baumannii ATCC 51393 at 0.1 to 100 uM after 10 mins; type: organism-based; settings: in vivo; outline: as §2
Enterococcus faecalis [8] = assay: Drug uptake in Enterococcus faecalis ATCC 29212 incubated for 10 mins in dark by fluorescence analysis; type: ADME, organism-based; settings: in vivo
Outline: (§3)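 Cells (10^8/ml) held with compound at 0.05-10 μM for 10 min in dark at room temperature. They were then pelleted, washed twice in PBS and lysed in RIPA for 30 min at room temperature. Lysate fluorescence was read at compound-specific wavelengths and converted with per-compound calibration curves. Values were normalized to protein measured by BCA against BSA standards.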

Escherichia coli [9] = assay: Drug uptake in Escherichia coli ATCC 53868 incubated for 10 mins in dark by fluorescence analysis; type: ADME, organism-based; settings: in vivo; outline: as §3
Acinetobacter baumannii [10] = assay: Drug uptake in Acinetobacter baumannii ATCC 51393 incubated for 10 mins in dark by fluorescence analysis; type: ADME, organism-based; settings: in vivo; outline: as §3
Staphylococcus aureus [11] = assay: Drug uptake in Staphylococcus aureus 8325-4 incubated for 10 mins in dark by fluorescence analysis; type: ADME, organism-based; settings: in vivo; outline: as §3
Staphylococcus aureus [12] = assay: Antimicrobial activity against Staphylococcus aureus 8325-4 assessed as log reduction in bacterial CFU incubated for 10 mins prior to irradiation with 10 J/cm2 of light; type: functional; outline: as §1
Enterococcus faecalis [13] = assay: Dark toxicity against Enterococcus faecalis ATCC 29212 at 0.1 to 100 uM after 10 mins; type: organism-based; settings: in vivo; outline: as §2
Staphylococcus aureus [14] = assay: Dark toxicity against Staphylococcus aureus 8325-4 at 0.1 to 100 uM after 10 mins; type: organism-based; settings: in vivo; outline: as §2
Enterococcus faecalis [15] = assay: Antimicrobial activity against Enterococcus faecalis ATCC 29212 assessed as log reduction in bacterial CFU incubated for 10 mins prior to irradiation with 10 J/cm2 of light; type: functional; outline: as §1
Escherichia coli [16] = assay: Dark toxicity against Escherichia coli ATCC 53868 at 50 uM after 10 mins; type: organism-based; settings: in vivo; outline: as §2
Enterococcus faecalis [17] = assay: Dark toxicity against Enterococcus faecalis ATCC 29212 at 50 uM after 10 mins; type: organism-based; settings: in vivo; outline: as §2
Acinetobacter baumannii [18] = assay: Dark toxicity against Acinetobacter baumannii ATCC 51393 at 50 uM after 10 mins; type: organism-based; settings: in vivo; outline: as §2
Staphylococcus aureus [19] = assay: Dark toxicity against Staphylococcus aureus 8325-4 at 50 uM after 10 mins; type: organism-based; settings: in vivo; outline: as §2

logP at 0.5 h, 100 µM [3]	Activity [4]	Activity [6]	Drug uptake (Enterococcus faecalis [8])	Drug uptake (Escherichia coli [9])	Drug uptake (Acinetobacter baumannii [10])	Drug uptake (Staphylococcus aureus [11])	Compound	Activity (Acinetobacter baumannii [1])	Activity (Escherichia coli [2])	Activity (Acinetobacter baumannii [7])	log10cfu (Staphylococcus aureus [12])	Activity (Enterococcus faecalis [13])	Activity (Staphylococcus aureus [14])	log10cfu (Enterococcus faecalis [15])	also measured
1.36	Active	Active					CC/N=c1/cc2sc3cc(N(CC)CC)ccc3nc-2c2c(NC(C)=O)cccc12.Cl	inactive	inactive	Toxic					Activity (Escherichia coli [5]): Toxic
1.77	Active	Active	Active	Active	Active	Active	CC/N=c1/cc2sc3cc(N(CC)CC)ccc3nc-2c2c(N)cccc12.Cl				<3				
2.03	Active	Active	Active	Active	Active	Active	CC/N=c1/cc2sc3cc(N(CC)CC)ccc3nc-2c2c([N+](=O)[O-])cccc12.Cl				5	Toxic	Toxic	5	

The next lines start with the compound.

Compound	logP at 0.5 h, 100 µM [3]	Activity [4]	Activity [6]	Drug uptake (Enterococcus faecalis [8])	Drug uptake (Escherichia coli [9])	Drug uptake (Acinetobacter baumannii [10])	Drug uptake (Staphylococcus aureus [11])	Activity (Acinetobacter baumannii [1])	Activity (Escherichia coli [2])	Activity (Acinetobacter baumannii [7])	log10cfu (Staphylococcus aureus [12])	Activity (Enterococcus faecalis [13])	Activity (Staphylococcus aureus [14])	log10cfu (Enterococcus faecalis [15])	also measured
CCCS(=O)(=O)N(CC)c1cccc2/c(=N\CC)cc3sc4cc(N(CC)CC)ccc4nc-3c12.Cl	2.19	Active	Active	Active	Active	Active	Active	inactive	inactive		4	Toxic	Toxic	>5	
CC/N=c1/cc2sc3cc(N(CC)CC)ccc3nc-2c2ccccc12.Cl	2.87	Active	Active	Active	Active	Active	Active				>6			>6	Activity (Escherichia coli [16]): Toxic; Activity (Enterococcus faecalis [17]): Toxic; log10cfu (Acinetobacter baumannii [1]): >6; log10cfu (Escherichia coli [2]): >6; Activity (Acinetobacter baumannii [18]): Toxic; Activity (Staphylococcus aureus [19]): Non-toxic
CCCS(=O)(=O)N(CC)c1cccc2c3nc4ccc(N(CC)CC)cc4sc-3c/c(=N\CC)c12.Cl	2.45	Active	Active	Active	Active	Active	Active	inactive	inactive	Non-toxic	>5	Non-toxic	Non-toxic		Activity (Escherichia coli [5]): Toxic
CCN(CC)c1ccc2nc3c4ccccc4/c(=N\CCNC(=N)N)cc-3sc2c1.Cl.Cl	0.49	Active	Active	Active	Active	Active	Active			Toxic	>5	Toxic	Toxic	>5	log10cfu (Acinetobacter baumannii [1]): >5; log10cfu (Escherichia coli [2]): >5
